Assay: Toxicity liver stage against HepG2, at 10uM
Type: cell-based
Parameters: test concentration 10 uM, cell line HepG2-A16-CD81EGFP
Conditions: human, HepG2-A16-CD81EGFP cells; read-out: INHIBITION
In short: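 Uninfected HepG2-A16-CD81EGFP cells, 3 × 10^3 per well, 1536-well, plated on prespotted compound at 10 μM final, parasite-free screening media added to match infected plates; puromycin 10 μM positive, DMSO 0.5% negative; run in parallel with 48 h PbLuc assay at 37 °C, 5% CO2; viability by CellTiter-Glo luminescence, normalized to controls.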

SMILES	cytotoxicity at 10 µM
O=C(COCC(F)(F)F)Nc1nncs1	5.79%
Cc1cccc(OC2CCN(C(=O)NCCn3ccnc3)CC2)c1C	0.856%
Cc1ccc(CNC2(Cc3cc(CO)on3)COC2)o1	0.305%
CC(C)NC(=O)N[C@H]1C[C@@H](c2nc(-c3ccncc3)no2)N(C)C1	-2.8%
CC(=O)N1N=C(c2ccco2)OC1C(=O)NCC(C)C (configuration not stated)	-5.31%
O=S1(=O)[C@@H](c2ccccc2)[C@H](CO)CN1c1ccccc1	-5.41%
Cc1nn(-c2ncnc3[nH]cnc23)c2c1C(CC(C)C)CC(=O)N2 (configuration not stated)	11.2%
Cc1ccc(NC(=O)CC2NC(N3CCc4ccccc43)=NC2=O)cc1 (configuration not stated)	0.417%
Cc1cc(C)n(Cc2ccc(-c3noc(C(=O)NC[C@@H](C)O)n3)cc2)n1	-9.62%
Cc1nn(-c2ncnc3[nH]cnc23)c2c1C(C(C)(C)C)CC(=O)N2 (configuration not stated)	5.08%
O=C(c1cscn1)N1CCC2(CC1)CCN(S(=O)(=O)c1ccccc1)C2	10.5%
Cc1nc(NC(C)C)nc2c1CN(Cc1nccn1C)CC2	8.13%
CO[C@@H]1CC[C@H]2[C@H]1OCCN2S(=O)(=O)c1cn(C)cn1	5.32%
COCCN1CCC2(CC1)COc1ccccc1S(=O)(=O)N(C)C2	-1.28%
COc1cc(N2CC[C@@H]3O[C@@H](C(=O)NC(C)C)C[C@@H]32)ncn1	7.66%
CN(C)Cc1cn2c(n1)CN(C1CCOC1)CC2 (configuration not stated)	6.43%
c1cncc(OCc2noc3c2CN(Cc2ccoc2)CC3)c1	-8.33%
CCN(CC)C(=O)c1ccn(COc2ccc(F)cc2F)n1	7.61%
COc1cccc(CNC(=O)c2cc(C)nc(N3CCCC3)n2)c1	23.1%
CCn1ccc(NS(=O)(=O)c2cccc(CSC)c2)n1	10.4%
Cc1cc(C(F)(F)F)nn1C(C)C(=O)NN1CCOCC1 (configuration not stated)	-1.67%
CC1CCN(C(=O)C2CC(=O)N(c3cnn(C(C)C)c3)C2)CC1 (configuration not stated)	-0.343%
Cn1ccc(C(=O)N2CCC(c3cc(CCO)n(C)n3)C2)n1 (configuration not stated)	-3.69%

SMILES	cytotoxicity at 10 µM
Cc1ncsc1C(=O)N1CCC(c2ccc3c(NC(C)C)n[nH]c3n2)C1 (configuration not stated)	4.42%
CC(=O)NCc1cncc(C2CCCN2C2CCOCC2)n1 (configuration not stated)	2.15%
Cc1ncsc1CN1CCOC(C)(C(=O)N2CCOCC2)C1 (configuration not stated)	-1.95%
CNC(=O)C1(C)CN(c2nc(C)cc(C)n2)CCO1 (configuration not stated)	7.92%
Cc1cc(Nc2ncccn2)nc(C2CCCN(CCO)C2)n1 (configuration not stated)	1.09%
COc1cc2cc3c(nc2cc1OC)OCCN(Cc1cccs1)C3	11.4%
Cc1cnn(CC2CCN(CC(O)c3ccc(F)cc3)CC2)c1 (configuration not stated)	-0.237%
CCC(c1ccncc1)N(C)S(C)(=O)=O (configuration not stated)	-5.98%
CCC1(CC)CC(=O)N(CC(O)c2cc(F)ccc2F)C1=O (configuration not stated)	-4.42%
O=C(NCCc1nncn1C1CC1)C1SCCc2ccccc21 (configuration not stated)	2.48%
CCc1noc(CN(C)C2CCN(c3sccc3C#N)C2=O)n1 (configuration not stated)	7.73%
COc1ccc(Cl)cc1CS(=O)(=O)Cc1nc(C2CC2)no1	3.43%
Cc1noc(C(C)Nc2ccc3oc(=O)[nH]c3c2)n1 (configuration not stated)	-2.27%
CC(C)S(=O)(=O)C(C)C(=O)NCc1ccccc1COc1ccccc1 (configuration not stated)	12.1%
NC(=O)C1CCN(c2ncccc2C(=O)N2CCc3ccccc32)C1 (configuration not stated)	-5.78%
O=C(Nc1ccc2c(ccn2CCN2CCOCC2)c1)c1ccccn1	0.425%
O=C(Nc1ccccn1)c1nc(N2CCCC2)ncc1Cl	-8.77%
Cc1cc(S(=O)(=O)Nc2cccc(I)c2)sc1C(=O)O	3.76%
CC(=O)c1cccc(NS(=O)(=O)c2cc(C)c(C(=O)O)s2)c1	0.178%
N#Cc1ncn(CCC(=O)Nc2ccccc2F)n1	-150%
O=C(NCc1ccncc1)c1ccc(Cl)cc1F	0.55%
O=C(Nc1cccc(CN2CCOC2=O)c1)N1CCCCCC1	18.6%
Cc1nccn1-c1cc(CNC(=O)CCNC(=O)OC(C)(C)C)ccn1	-1.7%

SMILES	cytotoxicity at 10 µM
COc1ccccc1C1(CNc2ccc(C(=O)N(C)C)cn2)CC1	-10.5%
CS(=O)(=O)CCCNC(=O)NC1CC(c2cccc(Cl)c2)C1 (configuration not stated)	-3.17%
CC(OCC(F)(F)F)C(=O)NCCN(C)C (configuration not stated)	-3.17%
Cc1ccc(F)c(NCC(C)(C)S(C)(=O)=O)c1	-7.6%
O=C(C[S+]([O-])Cc1ccc(F)cc1Cl)N1CCc2sccc2C1 (configuration not stated)	-2.22%
CN(CCc1nccs1)C(=O)CC1(O)CCCCC1	-6.16%
Cc1nccc(CNC(=O)N2CCN(Cc3ccccc3)C[C@H]2C)n1	-128%
Cc1ccc(-n2nnnc2C2(NCc3ccco3)CCCC2)cc1	7.55%
COC(=O)CCC(=O)Nc1ccc(Br)c(C)n1	7.07%
Cc1cnn(C2CN(Cc3nnc(C4CC4)o3)C2)c1	-6.49%
CCCN1CCCN(C(=O)C(CC)N2CCCC2=O)CC1 (configuration not stated)	-6.17%
CC(C)c1nc(CNc2ccc(CCO)cc2)cs1	20.1%
Cn1ccnc(Sc2ccccc2)c1=O	0.483%
C[S+]([O-])c1nncn1CC(=O)c1cccc(Cl)c1 (configuration not stated)	-1.02%
Cc1cccc(NC(=O)[C@@H]2CCCN2CC(=O)N2CCCCCC2)n1	20.3%
CC(C)c1nc(CN(C)CC2CCN(CCO)CC2)no1	-4.32%
CC(=O)N1CCN(CCNS(=O)(=O)c2ccc(C)c(F)c2)CC1	-1.84%
COc1ccc(S(=O)(=O)N2C[C@@H]3CN(C)CCO[C@@H]3C2)cc1	1.82%
COc1nccc(N2CC[C@@H](N3CCN(C)CC3)[C@H](O)C2)c1C#N	-147%
CC1(c2ccccc2)CCCN(C(=O)c2ccn3nnnc3c2)C1 (configuration not stated)	22.6%
Cc1nc(C)c(C)c(N2CCC3(CCN(C)C3)C2)n1 (configuration not stated)	-4.88%
COc1cccc([C@@H]2CCN(Cc3cccc(C)n3)C[C@H]2O)c1	2.22%
CNC(=O)C(C)(C)N(C)C(=O)c1cc(COc2ccccc2OC)[nH]n1	-5.12%

SMILES	cytotoxicity at 10 µM
CC(C)c1cc(C(=O)N[C@H]2CN(C3CCOCC3)C[C@@H]2C2CC2)no1	6.31%
CC(NC1CCSCC1)c1ccccc1-n1cccn1 (configuration not stated)	-2.24%
COCCn1cncc1Cn1cccc(C(F)(F)F)c1=O	-19.2%
O=C1CN(CCCNS(=O)(=O)c2cccc(C(=O)NC3CC3)c2)CCN1	-3.45%
CCN(C)S(=O)(=O)N1CCCC(CO)(CC=C(C)C)C1 (configuration not stated)	-3.41%
COC(=O)[C@@H]1C[C@H](NC(=O)Cn2c(=O)cc(C)c3ccccc32)CN1C	-3.44%
CC1(C)OC(=O)N(CCCC(=O)c2ccc(F)cc2)C1=O	-4.87%
CCc1noc(CN(C)Cc2cc3ccc(Cl)cc3[nH]c2=O)n1	4.92%
Cn1ccc2c(-c3cc(N4CCOCC4)ncn3)ccnc21	2.64%
CN(CCc1ncnn1C1Cc2ccccc2C1)C1CCS(=O)(=O)C1 (configuration not stated)	-3.54%
CCN(Cc1nccn1C)C(=O)c1ccc(NCc2cnn(C)c2)nc1	0.82%
Nc1ccc(C(=O)N2CCCC(C(=O)CCc3ccccc3)C2)cn1 (configuration not stated)	-7.98%
CN(C)S(=O)(=O)N1CC[C@]2(O)CCN(Cc3cccc(C#N)c3)C[C@@H]2C1	-4.63%
O=C(CCCN1CCOCC1)N1CCCC(CO)(CC2CC2)C1 (configuration not stated)	-1.5%
CN(CC(=O)N1CC(C)(C)[C@](O)(C2CC2)C1)Cc1cccnc1	-52%
COc1ccc(Oc2cncc(C3CCCN3C(C)=O)n2)cc1 (configuration not stated)	2.86%
CCCc1noc(CN2CCN(c3nccs3)CC2)n1	-3.43%
CC(Cn1cccn1)NC(=O)Nc1ccccn1 (configuration not stated)	1.32%
CNc1nc(CNC(=O)Nc2ccc(SC)c(F)c2)cs1	-5.75%
Cc1cc(CNc2cc(Cl)ccc2C)no1	-7.01%
Cc1ccccc1OCC(=O)N1CCCC(CNS(C)(=O)=O)C1 (configuration not stated)	2.07%
CCc1nccn1C1CCCN(C(=O)c2csc(C3CC3)n2)C1 (configuration not stated)	-9.39%
CN(C)c1ncccc1CNS(=O)(=O)c1ccccc1Cl	-15.3%

SMILES	cytotoxicity at 10 µM
Cc1cnn(CC2CCCCN2C(=O)c2ccc(N(C)C)nc2)c1 (configuration not stated)	-13.2%
Cc1nn(C)c(C)c1C1CCCN1C(=O)c1ccnc(N(C)C)c1 (configuration not stated)	-5.42%
CCc1nc(CN2CCCN(C(=O)c3cncnc3C)CC2)cs1	-7.95%
CCn1cnnc1CNC(=O)N1CCOCC1	3.66%
Cc1nc(C2CCCN(C(=O)c3cccc4c3OCO4)C2)no1 (configuration not stated)	3.39%
CCCc1ncc(C(=O)N2CCOC(c3nc(C)n[nH]3)C2)s1 (configuration not stated)	-0.12%
Cc1ccccc1CN1CCN(CC(=O)Nc2cccnc2)CC1	-2.82%
CN(C)Cc1nn(C)c2c1CN(C(=O)c1ccc[nH]1)C2	9.22%
O=C1CC(c2ccncc2)C2(CCN(CC3CC3)CC2)N1 (configuration not stated)	11.3%
O=S(=O)(C1CC1)N1CC[C@H](OCC2CC2)[C@@H]1Cc1cccnc1	8.13%
Cc1ccc(CN2CCc3ncnc(-c4ccncc4)c3CC2)o1	-1.19%
O=C(Nc1ccc(F)cc1)C(c1ccccc1)N1CCOCC1 (configuration not stated)	-3.84%
c1coc(CN2CCCn3c(CN4CCOCC4)nnc3C2)c1	4.86%
CC1c2ncc(CNC(=O)C3CC3)n2CCN1Cc1nccs1 (configuration not stated)	-5.43%
CC(C)Nc1nc2c(cc1C(=O)N(C)C)CCNCC2	-4.99%
Cn1nc(Cn2cccn2)c2c1CN(C1CCOC1)C2 (configuration not stated)	6.92%
Cc1ccsc1CN1C[C@@H]2COC[C@]2(COCC(=O)N(C)C)C1	-4.55%
Cc1ccnc(N2C[C@H]3CC[C@@H](C2)N(CC2CCC2)C3=O)n1	11.4%
CN1CC2(CCC(C(=O)O)CC2)Oc2ccccc2C1=O (configuration not stated)	2%
CCCSCC(=O)N1C[C@@H]2CC[C@H]1CN(c1ncccn1)C2	4.42%
